Test results taken from ChEMBL document CHEMBL3992547, “Antimicrobial activity of rhodanine-3-acetic acid derivatives” (Bioorg Med Chem, 2017).
Values after ≈ are worked out from the molar mass of the structure shown. Active and inactive are the calls of the source. No cut-off for these calls is given here.

How the values were obtained:
Klebsiella pneumoniae [1] = assay: Antibacterial activity against Klebsiella pneumoniae D 11750/08 up to 500 uM incubated for 24 to 48 hrs under dark condition by microdilution broth assay; assay type: functional
Outline: (§1)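 Broth microdilution per M07-A07, modified, in Mueller-Hinton broth adjusted to pH 7.4 (±0.2). Inoculum is prepared in sterile water to McFarland 0.5 (1.5 × 10⁸ CFU/mL). Plates are incubated in the dark at 35 °C in humid air. MIC is read after 24 and 48 h as at least 95% growth reduction versus control (IC₉₅).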

Enterococcus [2] = assay: Antibacterial activity against Enterococcus sp. J 14365/08 incubated for 24 hrs under dark condition by microdilution broth assay; conditions: J 14365/08, 24 h
Mycobacterium avium [3] = assay: Antimycobacterial activity against Mycobacterium avium 330/88 measured after 14 days by micromethod; assay type: functional; conditions: 330/88, 336 h
Pichia kudriavzevii = assay: Antifungal activity against Candida krusei E28 after 24 to 48 hrs hrs by microdilution broth assay; assay type: functional
Outline: (§2)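 Broth microdilution per CLSI M27-A3 and M38-A2 in RPMI 1640 with glutamine, buffered to pH 7.0 with MOPS. Compounds are diluted in DMSO. Final inoculum is 5 × 10³ CFU/mL for yeasts and 0.5–5 × 10⁴ CFU/mL for moulds. Plates are incubated in the dark at 35 °C in humid air and read visually and/or at 540 nm after 24 and 48 h. MIC is ≥80% growth reduction (IC₈₀) for yeasts and ≥50% (IC₅₀) for filamentous fungi.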

Staphylococcus aureus [4] = assay: Antibacterial activity against Staphylococcus aureus CCM 4516/08 incubated for 24 hrs under dark condition by microdilution broth assay; assay type: functional; conditions: CCM 4516/08, 24 h; outline: as §1
Enterococcus [5] = assay: Antibacterial activity against Enterococcus sp. J 14365/08 incubated for 48 hrs under dark condition by microdilution broth assay; conditions: J 14365/08, 48 h
Staphylococcus aureus [6] = assay: Antibacterial activity against methicillin-resistant Staphylococcus aureus H 5996/08 incubated for 24 hrs under dark condition by microdilution broth assay; assay type: functional; conditions: H 5996/08, 24 h
Outline: (§3)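 Microdilution broth method modified per M07-A07, in Mueller-Hinton broth adjusted to pH 7.4 (±0.2). Inoculum made in sterile water to 0.5 McFarland (1.5 × 10⁸ CFU/mL). Plates incubated in the dark at 35 °C in a humid atmosphere, with reads at 24 and 48 h. MIC taken as at least 95% growth reduction (IC₉₅) versus control.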

[7] = tested on: Staphylococcus epidermidis; assay: Antibacterial activity against Staphylococcus epidermidis H 6966/08 incubated for 48 hrs under dark condition by microdilution broth assay; assay type: functional; conditions: H 6966/08, 48 h; outline: as §1
Trichosporon asahii [8] = assay: Antifungal activity against Trichosporon asahii 1188 after 24 hrs by microdilution broth assay; assay type: functional; conditions: Trichosporon asahii, 1188, 24 h; outline: as §2
Pseudomonas aeruginosa = assay: Antibacterial activity against Pseudomonas aeruginosa CCM 1961 up to 500 uM incubated for 24 to 48 hrs under dark condition by microdilution broth assay; assay type: functional; outline: as §1
Staphylococcus aureus [9] = assay: Antibacterial activity against methicillin-resistant Staphylococcus aureus H 5996/08 incubated for 48 hrs under dark condition by microdilution broth assay; assay type: functional; conditions: H 5996/08, 48 h; outline: as §3
Mycobacterium kansasii [10] = assay: Antimycobacterial activity against Mycobacterium kansasii isolate 6509/96 after 21 days by micromethod; assay type: functional; conditions: isolate 6509/96, 504 h
[11] = tested on: Trichophyton mentagrophytes; assay: Antifungal activity against Trichophyton mentagrophytes 445 after 120 hrs by microdilution broth assay; assay type: functional; conditions: Trichophyton mentagrophytes, 445, 120 h
Outline: (§4)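 Broth microdilution per CLSI M38-A2 in RPMI 1640 with glutamine, buffered to pH 7.0 with MOPS, with DMSO as diluent. Final inoculum is 0.5–5 × 10⁴ CFU/mL. Plates are incubated in the dark at 35 °C in humid air and read visually and/or at 540 nm after 72 and 120 h. MIC is at least 50% growth reduction versus control.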

Candida albicans [12] = assay: Antifungal activity against Candida albicans ATCC 44859 after 24 hrs by microdilution broth assay; assay type: functional; conditions: ATCC 44859, 24 h; outline: as §2
[13] = tested on: Staphylococcus epidermidis; assay: Antibacterial activity against Staphylococcus epidermidis H 6966/08 incubated for 24 hrs under dark condition by microdilution broth assay; assay type: functional; conditions: H 6966/08, 24 h; outline: as §1
Candida albicans [14] = assay: Antifungal activity against Candida albicans ATCC 44859 after 48 hrs by microdilution broth assay; assay type: functional; conditions: ATCC 44859, 48 h; outline: as §2
Escherichia coli [15] = assay: Antibacterial activity against Escherichia coli CCM 4517 incubated for 48 hrs under dark condition by microdilution broth assay; assay type: functional; conditions: CCM 4517, 48 h; outline: as §1
Mycobacterium kansasii [16] = assay: Antimycobacterial activity against Mycobacterium kansasii isolate 235/80 after 21 days by micromethod; assay type: functional; conditions: isolate 235/80, 504 h
Candida tropicalis [17] = assay: Antifungal activity against Candida tropicalis 156 after 48 hrs by microdilution broth assay; assay type: functional; conditions: Candida tropicalis, 156, 48 h; outline: as §2
[18] = Solubility of the compound in Sula's semisynthetic medium up to 1 mM; assay type: physicochemical
Aspergillus fumigatus [19] = assay: Antifungal activity against Aspergillus fumigatus 231 after 24 hrs by microdilution broth assay; assay type: functional; conditions: Aspergillus fumigatus, 231, 24 h; outline: as §2
Trichosporon asahii [20] = assay: Antifungal activity against Trichosporon asahii 1188 after 48 hrs by microdilution broth assay; assay type: functional; conditions: Trichosporon asahii, 1188, 48 h; outline: as §2
Mycobacterium kansasii [21] = assay: Antimycobacterial activity against Mycobacterium kansasii isolate 6509/96 after 14 days by micromethod; assay type: functional; conditions: isolate 6509/96, 336 h
Mycobacterium avium [22] = assay: Antimycobacterial activity against Mycobacterium avium 330/88 measured after 21 days by micromethod; assay type: functional; conditions: 330/88, 504 h
Mycobacterium kansasii [23] = assay: Antimycobacterial activity against Mycobacterium kansasii isolate 6509/96 after 7 days by micromethod; assay type: functional; conditions: isolate 6509/96, 168 h
Escherichia coli [24] = assay: Antibacterial activity against Escherichia coli CCM 4517 incubated for 24 hrs under dark condition by microdilution broth assay; assay type: functional; conditions: CCM 4517, 24 h; outline: as §1
Mycobacterium kansasii [25] = assay: Antimycobacterial activity against Mycobacterium kansasii isolate 235/80 after 14 days by micromethod; assay type: functional; conditions: isolate 235/80, 336 h
Nakaseomyces glabratus [26] = assay: Antifungal activity against Candida glabrata 20/I after 48 hrs by microdilution broth assay; assay type: functional; outline: as §2
[27] = tested on: Mycobacterium tuberculosis; assay: Antimycobacterial activity against Mycobacterium tuberculosis H37Rv 331/88 measured after 14 days by micromethod; assay type: functional; conditions: H37Rv 331/88, 336 h
Klebsiella pneumoniae [28] = assay: Antibacterial activity against ESBL positive Klebsiella pneumoniae J 14368/08 up to 500 uM incubated for 24 to 48 hrs under dark condition by microdilution broth assay; assay type: functional; outline: as §1
Mycobacterium kansasii [29] = assay: Antimycobacterial activity against Mycobacterium kansasii isolate 235/80 after 7 days by micromethod; assay type: functional; conditions: isolate 235/80, 168 h
[30] = tested on: Mycobacterium tuberculosis; assay: Antimycobacterial activity against Mycobacterium tuberculosis H37Rv 331/88 measured after 21 days by micromethod; assay type: functional; conditions: H37Rv 331/88, 504 h
Lichtheimia corymbifera = assay: Antifungal activity against Absidia corymbifera 272 after 24 to 48 hrs hrs by microdilution broth assay; assay type: functional; outline: as §2
Candida tropicalis [31] = assay: Antifungal activity against Candida tropicalis 156 after 24 hrs by microdilution broth assay; assay type: functional; conditions: Candida tropicalis, 156, 24 h; outline: as §2
Nakaseomyces glabratus [32] = assay: Antifungal activity against Candida glabrata 20/I after 24 hrs by microdilution broth assay; assay type: functional; outline: as §2
Staphylococcus aureus [33] = assay: Antibacterial activity against Staphylococcus aureus CCM 4516/08 incubated for 48 hrs under dark condition by microdilution broth assay; assay type: functional; conditions: CCM 4516/08, 48 h; outline: as §1
[34] = tested on: Trichophyton mentagrophytes; assay: Antifungal activity against Trichophyton mentagrophytes 445 after 72 hrs by microdilution broth assay; assay type: functional; conditions: Trichophyton mentagrophytes, 445, 72 h; outline: as §4
Aspergillus fumigatus [35] = assay: Antifungal activity against Aspergillus fumigatus 231 after 48 hrs by microdilution broth assay; assay type: functional; conditions: Aspergillus fumigatus, 231, 48 h; outline: as §2

With `O=C(O)CN1C(=O)/C(=C/c2ccc(O)cc2)SC1=S` the Activity (Klebsiella pneumoniae [1]) was “inactive”, the MIC95 (Enterococcus [2]) was over 500 µM and the MIC (Mycobacterium avium [3]) was 1000 µM (≈ 295 µg/mL). For the same compound, the Activity (Pichia kudriavzevii) was “inactive”, the MIC95 (Staphylococcus aureus [4]) was 500 µM (≈ 148 µg/mL) and the MIC95 (Enterococcus [5]) was over 500 µM. It also gave an MIC95 (Staphylococcus aureus [6]) of 500 µM (≈ 148 µg/mL), an MIC95 [7] of 500 µM (≈ 148 µg/mL) and an MIC80 (Trichosporon asahii [8]) of over 500 µM. For the same compound, the Activity (Pseudomonas aeruginosa) was “inactive”, the MIC95 (Staphylococcus aureus [9]) was over 500 µM and the MIC (Mycobacterium kansasii [10]) was 1000 µM (≈ 295 µg/mL). It also gave an MIC50 [11] of over 500 µM, an MIC80 (Candida albicans [12]) of 500 µM (≈ 148 µg/mL) and an MIC95 [13] of 250 µM (≈ 73.8 µg/mL). The MIC80 (Candida albicans [14]) was 500 µM (≈ 148 µg/mL), the MIC95 (Escherichia coli [15]) was over 500 µM and the MIC (Mycobacterium kansasii [16]) was 1000 µM (≈ 295 µg/mL). For the same compound, the MIC80 (Candida tropicalis [17]) was over 500 µM, the solubility [18] was “Soluble” and the MIC50 (Aspergillus fumigatus [19]) was over 500 µM. For the same compound, the MIC80 (Trichosporon asahii [20]) was over 500 µM, the MIC (Mycobacterium kansasii [21]) was 1000 µM (≈ 295 µg/mL) and the MIC (Mycobacterium avium [22]) was 1000 µM (≈ 295 µg/mL). The MIC (Mycobacterium kansasii [23]) was 1000 µM (≈ 295 µg/mL), the MIC95 (Escherichia coli [24]) was over 500 µM and the MIC (Mycobacterium kansasii [25]) was 1000 µM (≈ 295 µg/mL). The MIC80 (Nakaseomyces glabratus [26]) was over 500 µM, the MIC [27] was 1000 µM (≈ 295 µg/mL) and the Activity (Klebsiella pneumoniae [28]) was “inactive”. For the same compound, the MIC (Mycobacterium kansasii [29]) was 1000 µM (≈ 295 µg/mL), the MIC [30] was 1000 µM (≈ 295 µg/mL) and the Activity (Lichtheimia corymbifera) was “inactive”. For the same compound, the MIC80 (Candida tropicalis [31]) was over 500 µM, the MIC80 (Nakaseomyces glabratus [32]) was over 500 µM and the MIC95 (Staphylococcus aureus [33]) was over 500 µM. The MIC50 [34] was over 500 µM and the MIC50 (Aspergillus fumigatus [35]) was over 500 µM.
